The text below walks through data of PMC7050655 (ChemistryOpen, 2020).

Data set [1] can be described thus: Metabolic stability in human liver microsomes. It counts as in vitro ADME. In outline: (§1)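 Part of an automated 96-well preclinical profiling panel with UPLC-MS/MS read-out. Values are mean and SD from three independent test occasions.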
(Liver microsomes are vesicles of endoplasmic reticulum, rich in cytochrome P450 enzymes.)

The nature of data set [2]: Human plasma protein binding. It counts as in vitro ADME. Particulars: PPB (human protein plasma binding). The essentials: (§2)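 Part of an automated 96-well profiling panel run in […], reporting fraction unbound and compound stability (% remaining after 18 h). Read-out by UPLC-MS/MS. Values are mean and SD from three independent test occasions.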
Data set [3] can be described thus: Metabolic stability in rat hepatocytes. It counts as in vitro ADME. As to conditions: for hepatocyte CLint: Rat hep. Clint (rat hepatocytes intrinsic clearance), rat hepatocytes; for half-life: Rat hep. t 1/2, rat hepatocytes. In outline:
as §1

A further data set in a line: Human plasma stability. Particulars: after 18 h incubation. It counts as in vitro ADME. The essentials: as §2
The target in another data set is T1, IRAP from CHO cells (Cricetulus griseus, UniProt A0A8C2M8D5).
T1 sequence (A0A8C2M8D5 1-1025): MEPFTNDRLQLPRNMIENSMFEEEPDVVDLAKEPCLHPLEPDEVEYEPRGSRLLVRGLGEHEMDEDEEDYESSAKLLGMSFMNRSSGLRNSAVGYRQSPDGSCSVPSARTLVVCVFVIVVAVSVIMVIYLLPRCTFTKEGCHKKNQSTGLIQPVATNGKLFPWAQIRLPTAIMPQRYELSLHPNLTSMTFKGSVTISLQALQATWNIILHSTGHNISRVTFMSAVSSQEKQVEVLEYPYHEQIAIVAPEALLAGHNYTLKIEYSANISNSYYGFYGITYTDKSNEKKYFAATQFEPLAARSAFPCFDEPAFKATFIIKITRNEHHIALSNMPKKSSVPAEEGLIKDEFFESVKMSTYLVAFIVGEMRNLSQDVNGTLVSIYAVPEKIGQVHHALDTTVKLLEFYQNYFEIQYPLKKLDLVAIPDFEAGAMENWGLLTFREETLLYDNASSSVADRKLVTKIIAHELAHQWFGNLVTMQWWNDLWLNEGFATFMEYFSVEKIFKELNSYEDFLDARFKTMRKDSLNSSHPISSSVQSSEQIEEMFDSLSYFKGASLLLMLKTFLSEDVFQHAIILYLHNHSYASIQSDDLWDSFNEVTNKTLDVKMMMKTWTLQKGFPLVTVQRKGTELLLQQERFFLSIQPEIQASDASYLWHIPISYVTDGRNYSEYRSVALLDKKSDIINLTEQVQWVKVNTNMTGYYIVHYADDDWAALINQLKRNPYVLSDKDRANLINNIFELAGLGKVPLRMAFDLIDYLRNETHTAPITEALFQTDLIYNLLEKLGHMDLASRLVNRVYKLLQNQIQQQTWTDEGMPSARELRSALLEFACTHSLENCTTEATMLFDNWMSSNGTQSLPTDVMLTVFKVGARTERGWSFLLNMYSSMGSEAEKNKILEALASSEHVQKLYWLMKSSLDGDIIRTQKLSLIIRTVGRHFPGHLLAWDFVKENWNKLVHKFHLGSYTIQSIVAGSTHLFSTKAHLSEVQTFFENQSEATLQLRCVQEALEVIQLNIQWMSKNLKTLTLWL
The experiment in a line: IRAP inhibition, membrane preparations from CHO cells, L-Leu-pNA cleavage. It counts as biochemical, Chinese hamster.

In data set [4] the target is human aminopeptidase N overexpressed in HEK293 cells (Homo sapiens, UniProt P15144). It counts as biochemical. Particulars: for specificity for IRAP over human APN: IRAP versus human APN; for pIC50: human aminopeptidase N overexpressed in HEK293 cells. In outline: (§3)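 HEK293T suspension cells were grown in Freestyle medium (37 °C, 8 % CO2, shaken) and transfected with PEI (2 μg/10^6 cells). Plasmid per 10^6 cells was 1.1 μg for human IRAP and 0.7 μg for human APN. Cells were harvested at 48 h. Membranes were prepared as for CHO cells, stored at −80 °C, Dounce-homogenised and diluted in assay buffer. The set-up matched the CHO assay: 1 mM L-Leu-pNA, pH 7.4 Tris/NaCl/PMSF buffer, 405 nm absorbance.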
human aminopeptidase N overexpressed in HEK293 cells, sequence (P15144 whole entry): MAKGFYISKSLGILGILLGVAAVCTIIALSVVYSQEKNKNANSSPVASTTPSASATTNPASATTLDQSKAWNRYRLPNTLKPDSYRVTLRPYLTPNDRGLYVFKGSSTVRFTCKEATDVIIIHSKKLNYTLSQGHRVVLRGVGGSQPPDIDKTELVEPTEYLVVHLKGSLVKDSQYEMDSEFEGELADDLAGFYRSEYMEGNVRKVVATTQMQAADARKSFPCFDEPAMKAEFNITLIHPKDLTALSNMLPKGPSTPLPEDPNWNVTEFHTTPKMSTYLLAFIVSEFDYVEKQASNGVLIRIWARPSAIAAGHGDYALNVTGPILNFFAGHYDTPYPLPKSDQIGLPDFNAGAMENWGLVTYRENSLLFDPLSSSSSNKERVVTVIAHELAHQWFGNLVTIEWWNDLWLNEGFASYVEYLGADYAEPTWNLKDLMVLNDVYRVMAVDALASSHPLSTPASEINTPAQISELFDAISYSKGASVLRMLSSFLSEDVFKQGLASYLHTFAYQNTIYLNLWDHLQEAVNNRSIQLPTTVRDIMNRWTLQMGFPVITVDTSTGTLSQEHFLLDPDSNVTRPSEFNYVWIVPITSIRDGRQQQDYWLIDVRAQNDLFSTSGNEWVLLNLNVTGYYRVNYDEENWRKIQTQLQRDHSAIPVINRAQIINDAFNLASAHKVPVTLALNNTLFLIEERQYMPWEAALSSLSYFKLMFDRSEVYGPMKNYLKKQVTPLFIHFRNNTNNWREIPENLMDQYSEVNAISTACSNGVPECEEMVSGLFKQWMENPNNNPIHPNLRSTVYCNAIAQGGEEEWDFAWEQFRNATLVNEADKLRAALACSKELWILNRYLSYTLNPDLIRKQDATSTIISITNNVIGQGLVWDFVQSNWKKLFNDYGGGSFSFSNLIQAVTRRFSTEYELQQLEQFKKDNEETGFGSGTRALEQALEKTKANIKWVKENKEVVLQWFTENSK

The next data set has as its target T2, IRAP (Cricetulus griseus, UniProt A0A8C2M8D5).
T2 sequence (A0A8C2M8D5 1-1025): T1 sequence (A0A8C2M8D5 1-1025)
The experiment in a line: Enzyme kinetics / competition studies with varied L-Leu-pNA substrate. It counts as biochemical. Particulars: enzyme kinetics experiments. The essentials: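 Inhibitor was serially diluted (39 nM–150 μM), with four technical replicates per substrate level. Absorbance at 405 nm was read every ten minutes. The 150 μM slope defined maximal inhibition and was subtracted. Rates were fitted to uncompetitive, competitive and non-competitive models and compared; per-concentration Michaelis-Menten fits were also made.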

Data set [5] deals with human membrane bound IRAP overexpressed in HEK293 cells (Homo sapiens, UniProt Q9UIQ6). It counts as biochemical. In outline:
as §3

One may read the half-life as the time in which the quantity being followed falls by half. A low value points to rapid decline. As usually defined, the microsomal CLint is the rate of metabolic loss divided by the concentration. Read a high microsomal CLint as rapid turnover. One may read the fraction unbound as the share of the substance not bound to proteins or other matrix. A lower fraction unbound goes with little free substance. What is called hepatocyte CLint is the rate of metabolic loss divided by the concentration. Usually IC50 stands for the concentration at which inhibition is half-maximal. The low end stands for higher potency, the high end for lower potency.

human membrane bound IRAP overexpressed in HEK293 cells, sequence (Q9UIQ6 whole entry): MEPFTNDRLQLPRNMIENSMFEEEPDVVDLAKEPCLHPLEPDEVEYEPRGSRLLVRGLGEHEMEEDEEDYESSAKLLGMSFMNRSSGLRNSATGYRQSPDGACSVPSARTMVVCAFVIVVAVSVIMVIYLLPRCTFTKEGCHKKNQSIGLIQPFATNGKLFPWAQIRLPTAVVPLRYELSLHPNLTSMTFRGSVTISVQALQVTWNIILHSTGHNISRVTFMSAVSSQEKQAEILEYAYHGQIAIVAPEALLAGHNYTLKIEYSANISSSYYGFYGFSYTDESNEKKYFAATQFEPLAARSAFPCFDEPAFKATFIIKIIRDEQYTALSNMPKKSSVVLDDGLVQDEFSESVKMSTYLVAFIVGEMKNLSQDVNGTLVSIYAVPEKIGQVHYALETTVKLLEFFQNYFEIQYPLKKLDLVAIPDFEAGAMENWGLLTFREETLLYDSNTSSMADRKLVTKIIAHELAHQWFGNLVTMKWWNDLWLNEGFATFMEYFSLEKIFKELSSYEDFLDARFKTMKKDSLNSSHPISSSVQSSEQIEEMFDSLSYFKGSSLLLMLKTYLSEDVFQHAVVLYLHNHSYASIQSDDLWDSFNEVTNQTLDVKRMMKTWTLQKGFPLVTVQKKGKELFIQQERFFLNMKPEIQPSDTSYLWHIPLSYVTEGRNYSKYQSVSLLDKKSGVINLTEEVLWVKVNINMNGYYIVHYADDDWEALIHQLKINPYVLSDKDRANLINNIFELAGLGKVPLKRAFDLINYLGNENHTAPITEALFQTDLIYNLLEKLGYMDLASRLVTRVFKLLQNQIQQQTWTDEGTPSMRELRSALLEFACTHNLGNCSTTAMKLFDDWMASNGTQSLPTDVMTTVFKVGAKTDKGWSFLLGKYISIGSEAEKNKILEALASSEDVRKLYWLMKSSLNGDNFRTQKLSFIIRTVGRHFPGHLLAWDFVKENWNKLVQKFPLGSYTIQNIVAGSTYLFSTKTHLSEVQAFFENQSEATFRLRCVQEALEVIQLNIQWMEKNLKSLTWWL

In data set [1], `CCCCN1C(=O)c2ccccc2NC12C(=O)N(C)c1ccc(Br)cc12` (stereo not shown) [Compound 38, 5‐Bromo‐3′‐butyl‐1‐methyl‐1′H‐spiro[indoline‐3,2′‐quinazoline]‐2,4′(3′H)‐dione] showed a half-life of less than 2.3 min and a microsomal CLint of more than 300 µL/min/mg. The same compound returned a fraction unbound in data set [2] of 0.019 ± 0.004. Also, in data set [3], the hepatocyte CLint is 248 ± 5 µL/min/1e6 cells and the half-life was 2.8 ± 0.06 min. Also, the “Plasma stab (human plasma stability)” value in “Human plasma stability” is 105±7 % compound remaining.
On to `COc1ccc2c(c1)C1(Nc3ccccc3C(=O)N1c1ccc(C)cc1)C(=O)N2C` (stereo not shown) [Compound 9, 5‐Methoxy‐1‐methyl‐3′‐(p‐tolyl)‐1′H‐spiro[indoline‐3,2′‐quinazoline]‐2,4′(3′H)‐dione], for which the “decrease of activity compared to compound 1” value on IRAP from CHO cells is “tenfold”.
For the compound `CN1C(=O)C2(Nc3ccccc3C(=O)N2Cc2ccccc2)c2cc(Br)ccc21` (racemic) [Compound 32, 3′‐Benzyl‐5‐bromo‐1‐methyl‐1′H‐spiro[indoline‐3,2′‐quinazoline]‐2,4′(3′H)‐dione], in data set [4], the “specificity for IRAP over human APN” value is reported as “specificity for IRAP over human APN” and the pIC50 entry is recorded as “Inactive”. Further, the “mode of inhibition versus L-Leu-pNA” value on IRAP is given as “uncompetitive inhibitor”. Besides, the midpoint of inhibition in data set [5], the IC50, lay at 5.01 µM.
In the case of `Cc1ccc(N2C(=O)c3ccccc3NC23C(=O)N(C)c2ccc([N+](=O)[O-])cc23)cc1` (stereo not shown) [Compound 7, 1‐Methyl‐5‐nitro‐3′‐(p‐tolyl)‐1′H‐spiro[indoline‐3,2′‐quinazoline]‐2,4′(3′H)‐dione], in data set [1], the half-life was less than 2.3 min and the microsomal CLint is more than 300 µL/min/mg. Further, in data set [4], the “specificity for IRAP over human APN” value is reported as “specificity for IRAP over human APN” and the pIC50 result is “completely inactive”. The same compound had an IC50 in data set [5] of 31.6 µM. The “loss of activity on hIRAP compared to IRAP from CHO-cells” value in data set [5] (hIRAP versus CHO IRAP) fell in the range of 10 to 15 fold. The compound also registered an unbound share (fraction unbound) in data set [2] of 0.098 ± 0.02. For the same compound, in data set [3], the hepatocyte CLint is 114 ± 4 µL/min/1e6 cells and the half-life is 6.1 ± 0.2 min. In addition, in the data set “Human plasma stability”, the “Plasma stab (human plasma stability)” value turned out to be 100±5 % compound remaining.
On to `Cc1ccc(N2C(=O)c3ccccc3NC23C(=O)N(C)c2ccc(C)cc23)cc1` (stereo not shown) [Compound 10, 1,5‐Dimethyl‐3′‐(p‐tolyl)‐1′H‐spiro[indoline‐3,2′‐quinazoline]‐2,4′(3′H)‐dione], for which the “decrease of activity compared to compound 1” value at IRAP from CHO cells is on record as “tenfold”.
As for `CN1C(=O)C2(Nc3ccccc3C(=O)N2Cc2ccco2)c2cc(Br)ccc21` (stereo not shown) [Compound 37, 5‐Bromo‐3′‐(furan‐2‐ylmethyl)‐1‐methyl‐1′H‐spiro[indoline‐3,2′‐quinazoline]‐2,4′(3′H)‐dione], in data set [1], the half-life was less than 2.3 min and the microsomal CLint is more than 300 µL/min/mg. In addition, in data set [4], the “specificity for IRAP over human APN” value was “specificity for IRAP over human APN” and the pIC50 result is on record as “Inactive”. Also, half-maximal inhibition in data set [5] (IC50) was put at 12.6 µM. In addition, the unbound share (fraction unbound) in data set [2] stood at 0.041 ± 0.008. In data set [3], this compound displayed a hepatocyte CLint of 132 ± 39 µL/min/1e6 cells and a half-life of 5.5 ± 1.4 min. The “Plasma stab (human plasma stability)” value in the data set “Human plasma stability” is on record as 98±3 % compound remaining.
In data set [1], `CCc1ccccc1-c1ccc2c(c1)C1(Nc3ccccc3C(=O)N1c1ccc(C)cc1)C(=O)N2C` (stereo not shown) [Compound 15, 5‐(2‐Ethylphenyl)‐1‐methyl‐3′‐(p‐tolyl)‐1′H‐spiro[indoline‐3,2′‐quinazoline]‐2,4′(3′H)‐dione] showed a half-life of less than 2.3 min and a microsomal CLint of more than 300 µL/min/mg. In data set [2], the fraction unbound fell in the range of 0.0025 to 0.032. In data set [3], this compound registered a hepatocyte CLint of more than 300 µL/min/1e6 cells and a half-life of less than 2.3 min. The “Plasma stab (human plasma stability)” value in the data set “Human plasma stability” turned out to be 102±25 % compound remaining.
On to `COCCN1C(=O)c2ccccc2NC12C(=O)N(C)c1ccc(Br)cc12` (stereo not shown) [Compound 39, 5‐Bromo‐3′‐(2‐methoxyethyl)‐1‐methyl‐1′H‐spiro[indoline‐3,2′‐quinazoline]‐2,4′(3′H)‐dione], for which, in data set [1], the half-life is less than 2.3 min and the microsomal CLint is more than 300 µL/min/mg. For the same compound, in data set [4], the “specificity for IRAP over human APN” value is “specificity for IRAP over human APN” and the pIC50 result is “Inactive”. This compound also had an IC50 in data set [5] of 50.1 µM. The same compound came in with a fraction unbound in data set [2] of 0.14 ± 0.006. In data set [3], this compound showed a hepatocyte CLint of 91 ± 8 µL/min/1e6 cells and a half-life of 7.6 ± 0.6 min. In “Human plasma stability”, the “Plasma stab (human plasma stability)” value is 99±1 % compound remaining.
In data set [1], `CN1C(=O)C2(Nc3ccccc3C(=O)N2Cc2cccnc2)c2cc(Br)ccc21` (stereo not shown) [Compound 36, 5‐Bromo‐1‐methyl‐3′‐(pyridin‐3‐ylmethyl)‐1′H‐spiro[indoline‐3,2′‐quinazoline]‐2,4′(3′H)‐dione] registered a half-life of less than 2.3 min and a microsomal CLint of more than 300 µL/min/mg. Further, in data set [4], the “specificity for IRAP over human APN” value is “specificity for IRAP over human APN” and the pIC50 result is given as “Inactive”. In data set [5], this compound showed an IC50 of 31.6 µM. For the same compound, the fraction unbound in data set [2] was 0.055 ± 0.004. Besides, in data set [3], the hepatocyte CLint came to 84 ± 14 µL/min/1e6 cells and the half-life was found to be 8.5 ± 1.6 min. In addition, in “Human plasma stability”, the “Plasma stab (human plasma stability)” value was 97±15 % compound remaining.
In the case of `CN(C)CCN1C(=O)c2ccccc2NC12C(=O)N(C)c1ccc(Br)cc12` (stereo not shown) [Compound 40, 5‐Bromo‐3′‐(2‐(dimethylamino)ethyl)‐1‐methyl‐1′H‐spiro[indoline‐3,2′‐quinazoline]‐2,4′(3′H)‐dione], in data set [1], the half-life is 8.6 ± 1 min and the microsomal CLint was 81 ± 10 µL/min/mg. In addition, in data set [4], the “specificity for IRAP over human APN” value was “specificity for IRAP over human APN” and the pIC50 entry is listed as “Inactive”. In data set [5], this compound had an IC50 of 39.8 µM. Moreover, the fraction unbound in data set [2] was 0.4 ± 0.04. In data set [3], this compound registered a hepatocyte CLint of 136 ± 22 µL/min/1e6 cells and a half-life of 5.2 ± 0.9 min. Besides, in the data set “Human plasma stability”, the “Plasma stab (human plasma stability)” value was determined as 95±2 % compound remaining.
